In brackets after ≈: the same amount, converted by molar mass. Activity calls are given as the source filed them. The rule behind the calls is not given here.

Test [1] relates to Aspergillus fumigatus. The test can be described thus: Antifungal activity against Aspergillus fumigatus after 72 hrs by micro broth dilution method. The test is classed as functional. The procedure, abridged: (§1)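 Micro broth dilution per NCCLS in RPMI 1640 buffered with MOPS. Inoculum 1-5 × 10³ cells/mL. Plates kept in a moist chamber at 35 °C. Absorbance read at 492 nm after 48 h (C. albicans, C. parapsilosis), 72 h (A. fumigatus, S. schenckii, C. neoformans) or 96 h (T. mentagrophytes). MIC taken as 90% growth inhibition versus control.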
(In general: Dilution methods test growth across graded concentrations, often in twofold steps.)

The subject of test [2] is Cryptococcus neoformans. The test can be described thus: Antifungal activity against Cryptococcus neoformans after 72 hrs by micro broth dilution method. The test is classed as functional. In short, it runs like this: as §1
The test system of test [3] is Sporothrix schenckii. The test can be described thus: Antifungal activity against Sporothrix schenckii after 72 hrs by micro broth dilution method. The class given is functional. The procedure, abridged:
as §1

The subject of test [4] is HeLa. The test is described as follows: Antiproliferative activity against human HeLa cells at 20 uM after 24 hrs by sulforhodamine B assay. The class given is functional. The procedure, abridged:
(§2)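 HeLa cells grown in Eagle's MEM with 10% FBS at 37 °C under 5% CO2. Seeded at 1 × 10⁵ cells/mL and medium replaced after 24 h. Compounds added from DMSO stocks (final DMSO below 0.1%; DMSO vehicle as control) for one cell cycle (24 h). Cells stained with 0.4% sulforhodamine B and protein-bound dye read at 560 nm.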
In general terms: Sulforhodamine B stains cellular protein and so reports cell mass.

The subject of test [5] is Candida parapsilosis. The test is described as follows: Antifungal activity against Candida parapsilosis ATCC 22019 after 48 hrs by micro broth dilution method. The test is classed as functional. Particulars: Lodderomyces parapsilosis, ATCC 22019, 48 h. The procedure, abridged:
as §1

Test [6] relates to Candida albicans. The test can be described thus: Antifungal activity against Candida albicans after 48 hrs by micro broth dilution method. The class given is functional. In short, it runs like this:
as §1

The subject of test [7] is HeLa. The test can be described thus: Antiproliferative activity against human HeLa cells at 5 uM after 24 hrs by sulforhodamine B assay. The class given is functional. The procedure, abridged:
as §2

Test [8] has as its system Trichophyton mentagrophytes. The test is described as follows: Antifungal activity against Trichophyton mentagrophytes after 96 hrs by micro broth dilution method. The test is classed as functional. In short, it runs like this: as §1
Test [9] has as its system HeLa. The test is described as follows: Antiproliferative activity against human HeLa cells at 1 uM after 24 hrs by sulforhodamine B assay. The class given is functional. The procedure, abridged: as §2
Test [10] relates to HeLa. The test is described as follows: Antiproliferative activity against human HeLa cells at 34 uM after 24 hrs by sulforhodamine B assay. The test is classed as functional.
In test [11] the test system is HeLa. The test is described as follows: Induction of apoptosis in human HeLa cells assessed as morphological changes at 5 uM after 24 hrs by differential interference contrast microscopy. The test is classed as functional, cell-based. The procedure, abridged:
(§3)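 HeLa cells grown on coverslips at 5 × 10⁴ cells/mL and incubated 24 h with 5 µM compound. Stained with FITC-Annexin V (early apoptosis) and propidium iodide (late apoptosis/necrosis) using a kit. Imaged by DIC for morphology and by fluorescence.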

Test [12] concerns HeLa. The test is described as follows: Induction of apoptosis in human HeLa cells at 5 uM after 24 hrs by annexin 5-propidium iodide staining mathod. The class given is functional, cell-based. In short, it runs like this:
as §3

Test [13] has as its system HeLa. The test can be described thus: Induction of apoptosis in human HeLa cells assessed as cell population at mitosis at 20 uM after 24 hrs. The class given is functional. In short, it runs like this:
(§4)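 HeLa cells grown on coverslips and exposed 24 h to compound (5, 10, 20 µM or none). Microtubules stained with mouse anti-α-tubulin and FITC anti-mouse IgG, chromosomes with DAPI. Mitotic cells scored by fluorescence microscopy.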

Test [14] has as its system HeLa. The test can be described thus: Induction of apoptosis in human HeLa cells assessed as cell population at mitosis at 10 uM after 24 hrs. The class given is functional. The procedure, abridged: as §4
The test system of test [15] is HeLa. The test is described as follows: Induction of apoptosis in human HeLa cells assessed as cell population at mitosis at 5 uM after 24 hrs. The class given is functional. In short, it runs like this:
as §4

Test [16] has as its system HeLa. The test can be described thus: Induction of apoptosis in human HeLa cells assessed as blockade of cell cycle progression at mitosis after 24 hrs. The class given is functional, cell-based. In short, it runs like this:
as §4

Consider `COc1ccc2[nH]c3c(=O)c4ccccc4c(=O)c=3sc2c1`, for which the MIC (in general, the lowest concentration found to suppress growth) in test [1] was > 50 µg/mL; in test [2] it was > 50 µg/mL; in test [3], > 50 µg/mL; in [5], > 50 µg/mL; in [6], > 50 µg/mL; in test [8], 50 µg/mL (≈ 162 µM). For the same molecule, the inhibition (usually the share of the control response that was lost under treatment) at 20 µM in test [4] came to 77%. In [7], this molecule showed an inhibition at 5 µM of 20%. In addition, the inhibition at 1 µM in [9] is 8.5%.

As for `O=c1c2[nH]c3ccccc3sc=2c(=O)c2ccccc12`, the MIC is > 50 µg/mL in test [1]; > 50 µg/mL in test [2]; 50 µg/mL (≈ 179 µM) in [3]; > 50 µg/mL in [5]; > 50 µg/mL in test [6]; > 50 µg/mL in test [8]. Testing at 20 µM in test [4] gave an inhibition of 42%. The same molecule gave an inhibition at 5 µM in [7] of 6.5%. In [9], the inhibition at 1 µM came to 5.5%.

Consider `O=c1c2[nH]c3ccc4ccccc4c3sc=2c(=O)c2ccccc12`, for which the MIC in test [1] is > 50 µg/mL; in test [2], > 50 µg/mL; in [3] it was 50 µg/mL (≈ 152 µM); in [5], > 50 µg/mL; in [6], > 50 µg/mL; in test [8], > 50 µg/mL. Besides, the inhibition at 20 µM in [4] was determined as 42%. The molecule also came in with an inhibition at 5 µM in test [7] of 19%. In test [9], this molecule gave an inhibition at 1 µM of 12%.

On to `O=C1C(Sc2cccc3ccccc23)=C(Sc2cccc3ccccc23)C(=O)c2ccccc21`, for which the MIC in test [1], in test [2], in test [3], in test [5], in [6] and in test [8] was > 50 µg/mL throughout. The molecule also registered an inhibition at 20 µM in [4] of 46%. In addition, testing at 5 µM in test [7] gave an inhibition of 30%. This molecule also yielded an inhibition at 1 µM in test [9] of 22%.

On to NYSTATIN, for which the values for the MIC in [2], in test [3] and in test [6] were 3.5 µg/mL, 13.2 µg/mL and 7.8 µg/mL, respectively.

Turning to `Clc1ccc(COC(Cn2ccnc2)c2ccc(Cl)cc2Cl)c(Cl)c1` (stereo not given) [MICONAZOLE], the MIC in test [1] is 12.5 µg/mL (≈ 30 µM); in test [2] it was 12.5 µg/mL (≈ 30 µM); in [6], 25 µg/mL (≈ 60.1 µM); in test [8], < 0.78 µg/mL.

Molecule `COc1ccc2c(c1OC)C(=O)O[C@@H]2[C@H]1c2c(cc3c(c2OC)OCO3)CCN1C` [NOSCAPINE] displayed an inhibition at 34 µM in [10] of 50%.

On to `O=C1C(Cl)=C(Cl)C(=O)c2ccccc21` [Dichlon], for which the MIC came out at 1.56 µg/mL (≈ 6.87 µM) in test [1]; 3.12 µg/mL (≈ 13.7 µM) in [2]; 0.78 µg/mL (≈ 3.44 µM) in test [3]; 1.56 µg/mL (≈ 6.87 µM) in [5]; 0.78 µg/mL (≈ 3.44 µM) in test [6]; 1.56 µg/mL (≈ 6.87 µM) in [8]. In test [4], testing at 20 µM gave an inhibition of 49%. Besides, the inhibition at 5 µM in [7] was 43%. The inhibition at 1 µM in [9] stood at 28%.

For `COc1cccc(SC2=C(Sc3cccc(OC)c3)C(=O)c3ccccc3C2=O)c1`, the MIC in [1] was > 50 µg/mL; in test [2] it was > 50 µg/mL; in test [3], > 50 µg/mL; in test [5], > 50 µg/mL; in [6] it was > 50 µg/mL; in test [8], 50 µg/mL (≈ 115 µM). The outcome in [11] and in test [12] was Active. Further, the Activity in [13] came out at 4.2%; in [14], 3.8%; in test [15] it was 3.5%. In test [4], this molecule showed an inhibition at 20 µM of 100%. Besides, in [7], the inhibition at 5 µM turned out to be 76%. This molecule also yielded an inhibition at 1 µM in test [9] of 64%.

As to `O=C1C(Cl)=C(Sc2cccc3ccccc23)C(=O)c2ccccc21`, the MIC in test [1] amounted to 50 µg/mL (≈ 143 µM); in [2], 50 µg/mL (≈ 143 µM); in [3], 6.25 µg/mL (≈ 17.8 µM); in [5], 50 µg/mL (≈ 143 µM); in test [6] it was 50 µg/mL (≈ 143 µM); in [8], 6.25 µg/mL (≈ 17.8 µM). Moreover, in [4], the inhibition at 20 µM turned out to be 69%. For the same molecule, at 5 µM the inhibition in test [7] was 22%. The inhibition at 1 µM in test [9] came out at 0%.

Turning to `OC(Cn1cncn1)(Cn1cncn1)c1ccc(F)cc1F` [FLUCONAZOLE], the MIC amounted to 2 µg/mL (≈ 6.53 µM) in test [1]; 1 µg/mL (≈ 3.27 µM) in [2]; 2 µg/mL (≈ 6.53 µM) in test [3]; 2 µg/mL (≈ 6.53 µM) in test [5]; 1 µg/mL (≈ 3.27 µM) in test [6]; 0.5 µg/mL (≈ 1.63 µM) in [8].

For `COc1cccc(SC2=C(Cl)C(=O)c3ccccc3C2=O)c1`, the MIC in test [1] came to 25 µg/mL (≈ 75.6 µM); in [2] it was 25 µg/mL (≈ 75.6 µM); in [3], 3.12 µg/mL (≈ 9.43 µM); in test [5], 25 µg/mL (≈ 75.6 µM); in test [6], 25 µg/mL (≈ 75.6 µM); in test [8] it was 3.12 µg/mL (≈ 9.43 µM). The same molecule had an inhibition at 20 µM in test [4] of 74%. The same molecule yielded an inhibition at 5 µM in test [7] of 48%. The inhibition at 1 µM in test [9] was found to be 39%.

Consider `O=C1C(Sc2ccccc2)=C(Sc2ccccc2)C(=O)c2ccccc21`, for which the result in [16] was inactive. The MIC in test [1] was > 50 µg/mL; in test [2] it was > 50 µg/mL; in test [3], 50 µg/mL (≈ 134 µM); in test [5], > 50 µg/mL; in test [6] it was > 50 µg/mL; in test [8] it was > 50 µg/mL. The outcome in test [11] and in [12] was Active. In test [4], this molecule came in with an inhibition at 20 µM of 100%. The same molecule gave an inhibition at 5 µM in [7] of 60%. Further, the inhibition at 1 µM in test [9] turned out to be 51%.

Turning to `C[C@@H]1[C@H](O)[C@@H](C)/C=C/C=C/C=C/C=C/C=C/C=C/C=C/[C@H](O[C@@H]2O[C@H](C)[C@@H](O)[C@H](N)[C@@H]2O)C[C@@H]2O[C@](O)(C[C@@H](O)C[C@@H](O)[C@H](O)CC[C@@H](O)C[C@@H](O)CC(=O)O[C@H]1C)C[C@H](O)[C@H]2C(=O)O` [AMPHOTERICIN B], the MIC in test [2] is 0.78 µg/mL (≈ 0.844 µM); in test [6], 0.39 µg/mL (≈ 0.422 µM); in test [8], 1.56 µg/mL (≈ 1.69 µM).

For the molecule `O=C1C(Cl)=C(Sc2ccccc2)C(=O)c2ccccc21`, the MIC in [1] stood at 12.5 µg/mL (≈ 41.6 µM); in test [2], 6.25 µg/mL (≈ 20.8 µM); in test [3], 1.56 µg/mL (≈ 5.19 µM); in test [5], 6.25 µg/mL (≈ 20.8 µM); in [6] it was 6.25 µg/mL (≈ 20.8 µM); in [8], 1.56 µg/mL (≈ 5.19 µM). The molecule also showed an inhibition at 20 µM in [4] of 73%. In test [7], this molecule showed an inhibition at 5 µM of 29%. Also, testing at 1 µM in test [9] gave an inhibition of 15%.

These data come from ChEMBL document CHEMBL1138562, “2,3-Disubstituted-1,4-naphthoquinones, 12H-benzo[b]phenothiazine-6,11-diones and related compounds: synthesis and biological evaluation as potential antiproliferative and antifungal agents” (2009).
